According to ChEMBL document CHEMBL4043283, “Discovery and Preclinical Development of IIIM-290, an Orally Active Potent Cyclin-Dependent Kinase Inhibitor” (J Med Chem, 2018):
Converted amounts (≈) assume the structure as drawn. The source made the active and inactive calls. No cut-off for these calls is given here.

Legend:
[1] = Toxicity in po dosed Swiss albino mouse allografted with Swiss mouse EAC administered for 9 day; assay type: organism-based; settings: in vivo
[2] = test system: HL-60; experiment: Growth inhibition of human HL60 cells after 48 hrs by MTT assay; assay type: functional; settings: HL-60, 48 h
Summary of the method: (§1)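 Cancer cell lines sourced from the National Cancer Institute (USA). Cells kept in appropriate growth medium at 37 °C, 95% humidity, 5% CO2. Antiproliferation read by tetrazolium (MTT) assay. GI50 values were determined only for compounds selected after an initial single-concentration screen.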

[3] = test system: Caco-2; experiment: Growth inhibition of human Caco2 cells at 10 uM after 48 hrs by MTT assay relative to control; assay type: functional; settings: Caco-2, 48 h, read-out: GI
Summary of the method: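 Single-concentration primary screen at 10 μM by MTT assay. Cells were NCI-sourced cancer lines grown in appropriate medium at 37 °C, 95% humidity, 5% CO2. Growth inhibition is expressed relative to control.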

[4] = Oral bioavailability in BALB/c mouse at 10 mg/kg by LC-MS/MS analysis; assay type: ADME, organism-based; settings: in vivo
[5] = target: CDK6/cyclin D3 (Homo sapiens, UniProt Q00534); experiment: Inhibition of CDK6/cyclin D3 (unknown origin) after 30 mins in presence of [33P]-gamma-ATP by filter binding assay; assay type: protein-complex assay
[6] = target: Cytochrome P450 1A2 (Homo sapiens, UniProt P05177); experiment: Inhibition of human CYP1A2 using fluorogenic substrate preincubated with co-factor for 10 mins followed by enzyme-substrate addition by fluorometric method; assay type: ADME
Summary of the method: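 Cofactor plus test item or vehicle, in triplicate, preincubated 10 min at 37 °C; prewarmed enzyme–substrate mix added and incubated at 37 °C with shaking. Quench: acetonitrile (CYP2C19, CYP3A4) or 0.25 M Tris in 60% methanol (CYP2C9, CYP2D6). Metabolite fluorescence read; % inhibition computed against enzyme controls and enzyme-free blanks.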

[7] = test system: Lung; experiment: Drug uptake in BALB/c mouse lung at 30 mg/kg, po after 8 hrs; assay type: ADME, organism-based; settings: in vivo
[8] = Apparent permeability across apical to basolateral side in human Caco2 cells after 90 mins by LC-MS/MS analysis; assay type: ADME, cell-based; settings: Caco-2
Summary of the method: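 Caco-2 monolayers were grown for 21 days. Test compound in HBSS containing 10 mM HEPES was added to the apical chamber, and samples were taken from both the apical and basolateral chambers.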

[9] = test system: MIA PaCa-2; experiment: Disruption of mitochondrial membrane potential in human MIAPaCa2 cells by Rh123 dye-based assay; assay type: functional, cell-based
[10] = test system: MIA PaCa-2; experiment: Induction of apoptosis in human MIAPaCa2 cells assessed as formation of apoptotic bodies after 24 hrs by scanning electron microscopy; assay type: functional, cell-based
Summary of the method: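 Cells exposed to different compound concentrations for 24 h on coverslips, fixed in 2.5% glutaraldehyde in 0.1 M phosphate buffer pH 7.2 (4 °C, 24 h), postfixed in 1% OsO4 4 h, ethanol-dehydrated, critical-point dried with HMDS, gold-coated, imaged at 20 kV.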

[11] = target: CDK4/Cyclin D3 (Homo sapiens) (UniProt P11802+P30281); experiment: Inhibition of full length wild type human CDK4/cyclin D3 expressed in mammalian expression system at 0.5 uM by KINOMEscan method relative to control
Summary of the method: (§2)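 Competition binding screen (KINOMEscan) at 0.5 μM; primary binding read out as % of control, lower values indicating stronger interaction.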

[12] = Intrinsic clearance in monkey liver S9 fraction assessed per mg of protein preincubated for 5 mins followed by NADPH addition measured after 30 mins by LC-MS/MS analysis; assay type: ADME, tissue-based, Macaca mulatta; settings: rhesus monkey, s9, 0.5 h
[13] = Half life in mouse hepatocytes at 3 uM after 180 mins by LC-MS/MS analysis; assay type: ADME, cell-based, Hepatocyte
[14] = Tmax in Sprague-Dawley rat at 3 mg/kg, po by LC-MS/MS analysis; assay type: ADME, organism-based; settings: in vivo
[15] = target: Non-receptor tyrosine-protein kinase TYK2 (Homo sapiens) (UniProt P29597); experiment: Inhibition of partial length wild type human Tyk2 expressed in mammalian expression system at 0.5 uM by KINOMEscan method relative to control; summary of the method: as §2
[16] = Half life in Sprague-Dawley rat at 10 mg/kg, po by LC-MS/MS analysis; assay type: ADME, organism-based; settings: in vivo
[17] = Thermodynamic equilibrium solubility of compound in PBS at pH 7.4 after 5 hrs by shake flask method; assay type: physicochemical; settings: read-out: Therm_solubility
[18] = test system: COLO 205; experiment: Growth inhibition of human COLO205 cells after 48 hrs by MTT assay; assay type: functional; settings: COLO 205, 48 h; summary of the method: as §1
[19] = test system: MIA PaCa-2; experiment: Cell cycle arrest in human MIAPaCa2 cells assessed as accumulation at G2 phase at 1.5 uM after 24 hrs by propidium iodide staining-based flow cytometric method (reference value: 30%); assay type: functional
[20] = Half life in mouse liver S9 fraction preincubated for 5 mins followed by NADPH addition measured after 30 mins by LC-MS/MS analysis; assay type: ADME, tissue-based
Summary of the method: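 Parent loss followed over time to give half-life, with NADPH as cofactor for microsomal phase I metabolism.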

[21] = Pancreas to plasma partition coefficient, Kp of the compound in Sprague-Dawley rat at 30 mg/kg, po measured at 0.5 hrs; assay type: ADME, organism-based; settings: pancreas and plasma
[22] = test system: Mus musculus; experiment: Toxicity in CD1 nude mouse xenografted with human MIAPaCa2 cells assessed as change in body weight at 25 to 50 mg/kg, po qd administered on day 10 to 25 post tumor inoculation; assay type: organism-based; settings: in vivo
[23] = test system: Salmonella typhimurium; experiment: Mutagenicity in Salmonella typhimurium TA1535 at 50 ug/plate in absence of liver S9 fraction by Ames test; assay type: toxicity; settings: salmonella enterica subsp. enterica serovar typhimurium
[24] = Intrinsic clearance in rat hepatocytes assessed per million cells at 3 uM after 180 mins by LC-MS/MS analysis; assay type: ADME, cell-based, Hepatocyte; settings: read-out: CLH
[25] = test system: BT-549; experiment: Growth inhibition of human BT549 cells after 48 hrs by MTT assay; assay type: functional; settings: BT-549, 48 h; summary of the method: as §1
[26] = Metabolic stability in mouse plasma assessed as parent compound remaining after 8 hrs by HPLC method; assay type: ADME, cell-free; settings: read-out: Stability
[27] = AUC in BALB/c mouse at 10 mg/kg, po by LC-MS/MS analysis; assay type: ADME, organism-based; settings: in vivo
[28] = test system: Mus musculus; experiment: Toxicity in Swiss albino mouse allografted with Swiss mouse EAC assessed as mortality at 70 to 100 mg/kg, po administered for 9 day; assay type: organism-based; settings: in vivo, 216 h
[29] = Chemical stability of compound in phosphate buffer at pH 4 assessed as parent compound remaining at 120 ug/ml after 24 hrs by HPLC method; assay type: physicochemical; settings: read-out: Stability
[30] = Protein binding in mouse plasma at 3 uM after 5 hrs by equilibrium dialysis method; assay type: ADME, cell-free; settings: read-out: PPB (converted)
[31] = test system: OVCAR-3; experiment: Growth inhibition of human OVCAR3 cells after 48 hrs by MTT assay; assay type: functional; settings: OVCAR-3, 48 h; summary of the method: as §1
[32] = Cmax in BALB/c mouse at 30 mg/kg, po by LC-MS/MS analysis; assay type: ADME, organism-based; set-up: dose 30 mg/kg, route oral; settings: in vivo
[33] = target: PRKCE (protein kinase C epsilon) (Homo sapiens, UniProt Q02156); experiment: Inhibition of partial length wild type human PRKCE expressed in mammalian expression system at 0.5 uM by KINOMEscan method relative to control; summary of the method: as §2
[34] = target: serum albumin (Homo sapiens, UniProt P02768); experiment: Binding affinity to human serum albumin; assay type: ADME; settings: read-out: PB (converted)
[35] = Thermodynamic equilibrium solubility of compound in SIF at pH 6.8 after 5 hrs by shake flask method; assay type: physicochemical; settings: read-out: Therm_solubility

Cytochrome P450 1A2, sequence (P05177 whole entry): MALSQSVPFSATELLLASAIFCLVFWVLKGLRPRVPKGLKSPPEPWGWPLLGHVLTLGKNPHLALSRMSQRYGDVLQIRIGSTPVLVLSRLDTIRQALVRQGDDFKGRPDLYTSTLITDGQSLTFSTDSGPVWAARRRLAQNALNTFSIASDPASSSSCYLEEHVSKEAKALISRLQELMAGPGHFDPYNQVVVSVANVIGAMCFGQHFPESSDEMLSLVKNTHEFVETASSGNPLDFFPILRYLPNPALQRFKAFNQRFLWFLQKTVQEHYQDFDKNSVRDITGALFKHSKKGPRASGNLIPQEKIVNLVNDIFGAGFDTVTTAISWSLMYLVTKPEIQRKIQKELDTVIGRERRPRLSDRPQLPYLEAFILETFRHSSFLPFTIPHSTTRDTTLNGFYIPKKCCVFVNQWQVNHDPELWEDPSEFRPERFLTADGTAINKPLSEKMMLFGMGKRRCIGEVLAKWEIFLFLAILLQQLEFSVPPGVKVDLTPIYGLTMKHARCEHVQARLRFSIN
serum albumin, sequence (P02768 whole entry): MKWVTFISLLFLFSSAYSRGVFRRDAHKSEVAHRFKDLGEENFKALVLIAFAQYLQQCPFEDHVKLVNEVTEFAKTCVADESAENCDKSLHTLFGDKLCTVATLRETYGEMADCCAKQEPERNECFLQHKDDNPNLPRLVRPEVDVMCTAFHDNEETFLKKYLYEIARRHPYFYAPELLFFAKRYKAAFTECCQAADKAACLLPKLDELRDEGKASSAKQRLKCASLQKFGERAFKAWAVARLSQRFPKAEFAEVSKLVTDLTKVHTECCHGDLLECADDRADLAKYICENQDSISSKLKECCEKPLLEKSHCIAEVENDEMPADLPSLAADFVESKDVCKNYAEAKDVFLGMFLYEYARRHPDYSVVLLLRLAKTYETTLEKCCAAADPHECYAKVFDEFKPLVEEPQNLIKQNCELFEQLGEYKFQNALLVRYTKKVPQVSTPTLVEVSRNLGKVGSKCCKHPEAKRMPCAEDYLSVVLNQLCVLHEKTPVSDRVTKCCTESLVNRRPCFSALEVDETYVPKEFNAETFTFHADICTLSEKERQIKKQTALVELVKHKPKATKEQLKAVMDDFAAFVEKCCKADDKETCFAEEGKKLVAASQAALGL
Non-receptor tyrosine-protein kinase TYK2 (Homo sapiens), sequence (P29597 whole entry): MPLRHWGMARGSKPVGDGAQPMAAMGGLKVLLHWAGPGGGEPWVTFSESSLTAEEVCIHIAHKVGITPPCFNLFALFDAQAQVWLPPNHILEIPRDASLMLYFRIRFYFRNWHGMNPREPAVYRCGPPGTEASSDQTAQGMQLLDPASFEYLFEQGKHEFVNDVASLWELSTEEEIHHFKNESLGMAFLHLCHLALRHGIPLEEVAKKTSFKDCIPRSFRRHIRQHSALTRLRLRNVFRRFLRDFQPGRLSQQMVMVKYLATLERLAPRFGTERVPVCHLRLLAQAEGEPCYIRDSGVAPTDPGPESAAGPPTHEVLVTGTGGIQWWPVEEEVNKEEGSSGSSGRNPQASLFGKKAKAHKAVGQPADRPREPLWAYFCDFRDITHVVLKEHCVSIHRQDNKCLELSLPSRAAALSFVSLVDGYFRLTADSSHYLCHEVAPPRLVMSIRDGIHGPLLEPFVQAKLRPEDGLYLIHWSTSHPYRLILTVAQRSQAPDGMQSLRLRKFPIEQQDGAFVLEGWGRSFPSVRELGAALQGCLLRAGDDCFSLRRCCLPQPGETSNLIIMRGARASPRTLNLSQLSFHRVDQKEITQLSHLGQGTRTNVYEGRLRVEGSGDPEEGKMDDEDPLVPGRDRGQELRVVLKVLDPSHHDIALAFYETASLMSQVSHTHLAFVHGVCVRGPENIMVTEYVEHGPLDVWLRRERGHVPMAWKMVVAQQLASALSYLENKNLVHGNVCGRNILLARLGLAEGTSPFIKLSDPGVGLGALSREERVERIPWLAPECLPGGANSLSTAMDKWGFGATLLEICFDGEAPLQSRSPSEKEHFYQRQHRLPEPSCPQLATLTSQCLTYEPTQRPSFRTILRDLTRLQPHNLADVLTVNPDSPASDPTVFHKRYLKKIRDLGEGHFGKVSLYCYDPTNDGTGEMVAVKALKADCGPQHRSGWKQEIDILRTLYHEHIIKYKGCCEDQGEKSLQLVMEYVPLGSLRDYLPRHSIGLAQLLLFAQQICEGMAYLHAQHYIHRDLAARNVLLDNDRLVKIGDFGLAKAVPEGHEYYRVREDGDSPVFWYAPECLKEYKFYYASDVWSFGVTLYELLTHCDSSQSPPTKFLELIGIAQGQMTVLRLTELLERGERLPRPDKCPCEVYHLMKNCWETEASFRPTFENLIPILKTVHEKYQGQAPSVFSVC
CDK6/cyclin D3, sequence (P30281 whole entry): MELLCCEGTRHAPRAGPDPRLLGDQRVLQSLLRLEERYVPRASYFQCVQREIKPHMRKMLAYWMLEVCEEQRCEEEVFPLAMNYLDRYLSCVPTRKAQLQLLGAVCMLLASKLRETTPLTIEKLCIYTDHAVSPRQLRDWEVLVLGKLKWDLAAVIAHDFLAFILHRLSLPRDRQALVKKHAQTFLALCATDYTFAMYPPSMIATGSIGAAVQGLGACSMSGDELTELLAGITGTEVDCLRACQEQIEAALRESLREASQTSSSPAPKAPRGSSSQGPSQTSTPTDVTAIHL
CDK6/cyclin D3, sequence (Q00534 whole entry): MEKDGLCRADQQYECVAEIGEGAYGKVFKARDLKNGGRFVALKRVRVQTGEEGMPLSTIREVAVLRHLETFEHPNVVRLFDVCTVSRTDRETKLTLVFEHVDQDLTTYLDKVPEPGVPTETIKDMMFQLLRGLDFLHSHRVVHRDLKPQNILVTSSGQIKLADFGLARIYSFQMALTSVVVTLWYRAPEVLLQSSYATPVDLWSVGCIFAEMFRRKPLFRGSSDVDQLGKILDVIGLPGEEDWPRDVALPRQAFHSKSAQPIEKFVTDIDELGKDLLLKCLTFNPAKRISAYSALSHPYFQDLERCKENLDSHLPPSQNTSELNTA
PRKCE (protein kinase C epsilon), sequence (Q02156 whole entry): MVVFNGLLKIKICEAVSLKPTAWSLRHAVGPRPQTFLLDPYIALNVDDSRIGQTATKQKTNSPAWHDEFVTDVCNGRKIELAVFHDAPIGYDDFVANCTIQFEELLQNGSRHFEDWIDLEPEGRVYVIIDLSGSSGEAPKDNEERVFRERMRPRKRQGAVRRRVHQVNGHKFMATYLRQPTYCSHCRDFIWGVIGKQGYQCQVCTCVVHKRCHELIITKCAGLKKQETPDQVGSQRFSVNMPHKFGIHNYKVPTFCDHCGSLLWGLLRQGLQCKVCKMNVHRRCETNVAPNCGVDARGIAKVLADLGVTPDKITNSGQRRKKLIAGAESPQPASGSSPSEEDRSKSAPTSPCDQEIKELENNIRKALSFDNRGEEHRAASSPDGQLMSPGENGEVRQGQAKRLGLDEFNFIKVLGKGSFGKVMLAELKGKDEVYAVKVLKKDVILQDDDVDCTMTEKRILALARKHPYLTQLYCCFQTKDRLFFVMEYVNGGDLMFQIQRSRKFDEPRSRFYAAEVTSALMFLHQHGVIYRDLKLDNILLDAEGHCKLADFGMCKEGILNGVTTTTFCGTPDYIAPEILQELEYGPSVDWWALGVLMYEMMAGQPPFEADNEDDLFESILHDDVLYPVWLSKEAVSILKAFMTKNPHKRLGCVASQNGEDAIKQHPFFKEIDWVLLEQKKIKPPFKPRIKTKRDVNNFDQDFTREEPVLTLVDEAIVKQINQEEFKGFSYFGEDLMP

For `CN1CC[C@H](c2c(O)cc(O)c3c(=O)cc(/C=C/c4c(Cl)cccc4Cl)oc23)[C@H](O)C1`, the MTD at 216 h [1] was 100 mg/kg, the GI50 [2] was 0.9 µM and the inhibition of growth at 10 µM [3] was 68%. For the same compound, the bioavailability [4] was 70.7%, the IC50 [5] was 0.199 µM and the IC50 [6] was over 20 µM. For the same compound, the Drug uptake [7] was “Active”, the Papp A→B at 1.5 h [8] was 2.1 ×10⁻⁶ cm/s and the Activity [9] was “Active”. For the same compound, the Activity [10] was “Active”, the inhibition [11] was over 98% and the CLint [12] was 25 µL/min/mg. The half-life at 3 µM [13] was 3.1 h, the Tmax [14] was 0.5 h and the inhibition [15] was over 98%. For the same compound, the half-life [16] was 5.16 h, the solubility thermodynamic at 5 h [17] was 2.29 µg/mL (≈ 4.95 µM) and the GI50 [18] was 7 µM. It also gave an Activity [19] of 19%, a half-life [20] of 1.43 h and a Kp at 0.5 h [21] of 5.3. For the same compound, the Activity [22] was “Non-Toxic”, the Activity [23] was “Non-Toxic” and the hepatocyte CLint at 3 µM [24] was 9.2 µL/min/1e6 cells. The GI50 [25] was 5 µM, the remaining at 8 h [26] was 94% and the AUC [27] was 2.41 µM·h. For the same compound, the Activity [28] was “Non-Toxic”, the remaining at 24 h, 120 ug/ml [29] was 100% and the fraction unbound at 5 h, 3 µM [30] was 0.028. The GI50 [31] was 8 µM, the Cmax [32] was 4.11 µM and the inhibition at 0.5 µM [33] was over 98%. The fraction unbound [34] was 0.033 and the solubility thermodynamic at 5 h [35] was 2.18 µg/mL (≈ 4.72 µM).
